Consider 6 compounds from publication PMC3215871 (Cancer Chemotherapy and Pharmacology, 2011).

Values joined by “and” are separate entries in the source; they are usually repeats but may differ in a detail not shown here. Equal values may be shown once. Read-outs that look alike come from different tables or passages of the source. Peptide text beside a SMILES is read from it. * marks the point of attachment. Cbz = O=C(OCc1ccccc1)*

The conditions of series [1]: cited from earlier work; for maximal plasma concentration: humans, 800 mg EGCG supplements.
For series [2], the target named is T1, 20S proteasome (Homo sapiens, UniProt P28074).
T1 sequence (P28074 60-263): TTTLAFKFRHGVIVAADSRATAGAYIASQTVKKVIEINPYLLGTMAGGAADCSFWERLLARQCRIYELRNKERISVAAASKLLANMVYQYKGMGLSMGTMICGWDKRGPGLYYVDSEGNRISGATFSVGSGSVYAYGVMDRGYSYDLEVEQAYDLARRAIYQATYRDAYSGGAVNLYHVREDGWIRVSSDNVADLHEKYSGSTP
The series is described as follows: 20S proteasome activity in xenograft tumors, enzymatic assay. Format: in vivo. Summed up: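 CWR22 human prostate tumor fragments were implanted subcutaneously by trocar in the flank of male CB-17 SCID mice aged 5–8 weeks. Tumor-bearing mice received an IV dose of the test compound. At 4 h, tumors were collected and 20S proteasome activity was measured by an enzymatic assay. Inhibition is expressed as a mean percentage relative to vehicle-treated controls.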

In series [3] the target is T2, 20S proteasome (Mus musculus, UniProt O55234).
T2 sequence (O55234 60-264): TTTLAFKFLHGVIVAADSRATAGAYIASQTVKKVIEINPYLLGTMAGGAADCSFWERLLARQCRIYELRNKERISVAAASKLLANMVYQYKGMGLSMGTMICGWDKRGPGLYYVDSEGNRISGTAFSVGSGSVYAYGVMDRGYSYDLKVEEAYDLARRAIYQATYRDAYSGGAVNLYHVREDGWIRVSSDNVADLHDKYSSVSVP
Kind of series: 20S proteasome activity in blood, enzymatic assay. Particulars: for inhibition at 0.8 mg/kg: mouse. Format: in vivo, mice. Summed up:
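20S proteasome activity in blood measured by an enzymatic assay on samples taken 4 h after dosing. Schedules were bortezomib 0.8 mg/kg IV, EGCG 50 mg/kg IV alone, EGCG 50 mg/kg IV then bortezomib 2 min later, or EGCG 50 mg/kg SC then bortezomib 30 or 60 min later. Inhibition expressed relative to vehicle controls.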

In the next series the test system is MM cell lines. Particulars: 10 nM bortezomib, several MM cell lines; cited from earlier work.
The subject of the next series is RPMI-8226 cells. The series is described as follows: Bortezomib–EGCG combination matrix, ATP luminescence cell viability. The format is cell-based, human.
The test system of series [4] is phospho-β-catenin (Ser33/Ser37/Thr41), GADD34 and ATF3. The series is described as follows: Western blot of xenograft tumors for proteasome substrate and ER stress markers. The format is in vivo, human. Particulars: 4 h. Summed up:
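CWR22 xenograft tumours harvested 4 h after dosing with bortezomib 0.8 mg/kg IV, EGCG 50 mg/kg IV, or EGCG (IV, then bortezomib 2 min later; SC, then bortezomib 30 or 60 min later). Western blots probed for phospho-β-catenin (Ser33/Ser37/Thr41), GADD34 and ATF3, compared with vehicle controls.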
In general terms: A western blot detects proteins with antibodies after separation by electrophoresis.

The subject of series [5] is CWR22 human prostate xenograft tumors. The series is described as follows: In vivo antitumor activity. Further details: species or system mice. Summed up: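 Male CB-17 SCID mice aged 5–8 weeks implanted SC in the flank (trocar) with CWR22 fragments; randomised at 150–250 mm3 (n = 9/group). EGCG 50 mg/kg IV or SC BIW for 7 doses; ascorbic acid 40 or 500 mg/kg PO QD for 22 days; vehicle 0.9% saline. Calipers BIW; volume = 0.5 × length × width². TGI from mean volumes versus control on day 22 or 25.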

For series [6] the following is noted: cited from earlier work.
In the next series the test system is glioblastoma cell line. The note with it: 20 μM EGCG, 20 nM bortezomib; cited from earlier work.
Series [7] has as its system mouse xenograft models of human MM. The note with it: cited from earlier work.
Series [8] is described as follows: Pharmacokinetics of EGCG in mice. The format is in vivo. The note with it: for Cmax: read-out: mean Cmax. The essentials: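 Naïve female nude or male CB-17 SCID mice aged 5–8 weeks given EGCG in 0.9% saline: PO 50, IV 50 and 100, or SC 50 mg/kg. Cardiac blood taken under CO2 from 5 min to 48 h; EDTA plasma stabilised 1:1 with ascorbic acid/EDTA, stored at −80°C, assayed by LC/MS/MS. Concentrations at bortezomib dosing times projected from these profiles.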

The conditions of series [9]: cited from earlier work. The source holds these as a separate data set.
The test system of the next series is RPMI8226 cells. Particulars: cited from earlier work.
Series [10] in a line: Pharmacokinetics of ascorbic acid. Format: in vivo, mice. Particulars: for Cmax / Tmax: male, CB-17 SCID, mouse, po. Summed up: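 Male CB-17 SCID mice bearing CWR22 tumours (naïve mice also sampled) given ascorbic acid 40 or 500 mg/kg PO in 0.9% saline. Cardiac blood taken at 0.5–6 h into lithium heparin; plasma stabilised 1:1 with 10% metaphosphoric acid, stored at −80°C. LC/MS/MS in negative ion MRM mode (m/z 175.0/114.8).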

The conditions of series [11]: humans, oral dose of 1,250 mg; cited from earlier work.
For series [12] the following is noted: human plasma, within an hour post-dose; cited from earlier work.
Setting [13] is: iv, read-out: mean 20S proteasome inhibition.

Regarding `O=C(O[C@@H]1Cc2c(O)cc(O)cc2O[C@@H]1c1cc(O)c(O)c(O)c1)c1cc(O)c(O)c(O)c1` [EGCG, epigallocatechin gallate], in series [1] (humans taking EGCG supplements), the “EGCG concentration measured clinically” value is 0.6 to 3 µM. For the same compound, the maximal plasma concentration entry in series [1] (taken after fasting) is “approximately 3 μM and 1,522 ng/ml”; in [1] (taken with food), “approximately 0.6 μM and 294 ng/ml”; in series [8] (oral dosing 50 mg/kg), less than 0.1 µM. For the same compound, the “inhibition of proteasome activity compared with vehicle controls” value against 20S proteasome [2] (tumor, EGCG 50 mg/kg IV alone, 4 h (Fig. 4a)) is reported as “No inhibition”; against 20S proteasome [3] (blood, EGCG 50 mg/kg IV alone, 4 h (Fig. 4a)) it was “No inhibition”. Besides, the “EGCG concentrations that antagonized the cytotoxic effect of bortezomib” value with MM cell lines was no less than 2.5 µM. Also, in the series with RPMI-8226 cells (EGCG 3.8 μM), the “antagonism of 40 nM bortezomib” value is recorded as “no antagonism”. The “cytotoxicity of EGCG on its own” value in the series with RPMI-8226 cells (EGCG 100 μM) was “cytotoxic”. Besides, the “impact on the cytotoxicity of bortezomib” value with RPMI-8226 cells (EGCG concentrations of up to 0.4 μM) was “no impact”. In addition, the “EGCG concentration required for a substantial shift in the potency of bortezomib” value in the series on RPMI-8226 cells (RPMI8226 cell viability) was greater than 1000 nM. Besides, the “levels of phospho-β-catenin, GADD34, and ATF3” value in series [4] (EGCG 50 mg/kg IV on its own) is “does not change levels”. The values for the TGI in series [5] (EGCG 50 mg/kg IV BIW alone) and in series [5] (EGCG 50 mg/kg SC BIW single agent) were −15.3% and 3.6%, respectively. For the same compound, the plasma concentration entry in series [6] (50 mg/kg EGCG administered intragastrically, at 50 min) is “approximately 60 nM”. Further, the maximal plasma concentrations in series [6] (mice, oral dosing of 50 and 80 mg/kg) was 0.06 to 0.28 µM. For the same compound, in the series on glioblastoma cell line, the “effect on proteasome inhibition by bortezomib” value is reported as “blocked proteasome inhibition”. The “effect on the antitumor effects of bortezomib” value in series [7] (oral EGCG 25 or 50 mg/kg, bortezomib i.p. 0.5 mg/kg) is “inhibits the antitumor effects”. For the same compound, the “Projected plasma concentration of EGCG at the time of bortezomib dosing” value in series [8] (50 mg/kg IV EGCG, 2 min interval) is 224 µM; in series [8] (50 mg/kg SC EGCG, 30 min interval), 11 to 16 µM; in series [8] (50 mg/kg SC EGCG, 60 min interval), 4 to 8 µM. For the same compound, in series [8] (IV and SC dosing at 50 mg/kg), the “time plasma concentration remained higher than 3 μM” value is reported as roughly 2 h. The “maximal EGCG concentration” value in series [8] (SC 50 mg/kg) was greater than 25 µM. Also, the EGCG plasma concentration in series [8] (SC 50 mg/kg, 30 min post-dose, first study) was determined as 16.2 µM; in series [8] (SC 50 mg/kg, 30 min post-dose, second study) it was 11.3 µM; in series [8] (SC 50 mg/kg, 1 h post-dose, first study), 8.4 µM; in series [8] (SC 50 mg/kg, 1 h post-dose, second study), 3.9 µM; in [8] (SC 50 mg/kg, 2 h post-dose, first study) it was 2.8 µM; in [8] (SC 50 mg/kg, 2 h post-dose, second study), 2.5 µM. The “mean plasma Tmax” value in series [8] (SC 50 mg/kg, naïve male CB17 SCID mice, both studies) was 0.083 h; in [8] (single oral dose 50 mg/kg, naïve female nude mice), 0.5 h. The “plasma levels of EGCG” value in [8] (after IV dosing (50 and 100 mg/kg), within 30 min of dosing) is less than 20 µM. The Cmax (commonly the highest concentration seen after dosing) in [8] (SC 50 mg/kg, naïve male CB17 SCID mice, first study) came out at 33.7 µM; in series [8] (SC 50 mg/kg, naïve male CB17 SCID mice, second study), 26 µM.

Regarding `CC(C)C[C@@H](C=O)NC(=O)[C@H](CC(C)C)NC(=O)[C@H](CC(C)C)NC(=O)OCc1ccccc1` [MG-132] (Cbz-Leu-Leu-Leu-aldehyde), the “effect of EGCG on the proteasome inhibitor” value in [9] was “has no effect”.

As for `CC(C)C[C@H](NC(=O)[C@H](CC(C)C)NC(=O)[C@H](CC(C)C)NC(=O)OCc1ccccc1)B(O)O` [MG-262], the “effect of EGCG on the proteasome inhibitor” value in series [9] is recorded as “antagonizes”.

As for `O=C1O[C@H]([C@@H](O)CO)C(O)=C1O` [ascorbic acid], the “antagonism of the activity of bortezomib” value in the series on RPMI8226 cells (30 μM ascorbic acid, 5 and 10 nM bortezomib) is given as “partially antagonized”; with RPMI8226 cells (250 μM ascorbic acid, 5–10 nM bortezomib), “nearly complete antagonism”. The Cmax in series [10] (plasma, 40 mg/kg) was determined as 72.8 µM; in [10] (plasma, 500 mg/kg) it was 193 µM. Also, the Tmax – broadly, the time from dosing to the highest level – came out at 4 h in series [10] (plasma, 40 mg/kg) and 2 h in series [10] (plasma, 500 mg/kg). Further, in series [10] (oral dosing 40 and 500 mg/kg), the “time elevated plasma level above endogenous is maintained” value was “at least 6 h”. The “levels of endogenous ascorbic acid” value in [10] (plasma, naïve or CWR22 tumor-bearing male CB-17 SCID mice) was 48.3 to 59.2 µM. Besides, the results for the TGI in [5] (ascorbic acid 40 mg/kg PO QD alone) and in series [5] (ascorbic acid 500 mg/kg PO QD alone) were −24.4% and −15.5%, respectively. The maximal concentrations result in series [11] is on record as “approximately 150 μM”. The “effect on the antitumor effects of bortezomib” value in series [7] (oral vitamin C 40 mg/kg/day, bortezomib IV 0.1 mg/kg) is given as “inhibits the antitumor effects”.

Regarding `CC(C)C[C@H](NC(=O)[C@H](Cc1ccccc1)NC(=O)c1cnccn1)B(O)O` [bortezomib, reference compound], the inhibition (as a rule, the change of the read-out against control, counted positive when it falls) at 0.8 mg/kg at 20S proteasome [2] (setting [13]) was 52%; at 20S proteasome [3] (setting [13]), 44%; on 20S proteasome [3] (read-out: mean proteasome inhibition), 59%. Moreover, the “effect of EGCG on the proteasome inhibitor” value in series [9] is recorded as “antagonizes”. The “increase in the IC50 of bortezomib” value in the series on RPMI-8226 cells (3.8 μM EGCG versus no EGCG) stood at 2.5 fold. Further, the IC50 (usually the concentration needed to halve the response being measured) in the series with RPMI-8226 cells (read-out: Btz IC50, RPMI-8226 cells, 48 h, EGCG 425 nM (0.4 μM)) was 7 nM. Moreover, the “drop of plasma concentrations” value in [12] was “more than 10 fold”. Also, in series [4] (bortezomib 0.8 mg/kg IV), the “levels of phospho-β-catenin, GADD34, and ATF3 compared with vehicle controls” value was “elevated levels”. For the same compound, the TGI in series [5] (bortezomib 0.8 mg/kg IV BIW alone, vitamin C study (Fig. 5b)) was 62.8%; in series [5] (bortezomib 0.8 mg/kg IV BIW single agent, across EGCG studies, versus control) it was 53.9–58.9%.

Take `Cc1c(O)cccc1C(=O)N[C@@H](CSc1ccccc1)[C@H](O)CN1C[C@H]2CCCC[C@H]2C[C@H]1C(=O)NC(C)(C)C` [nelfinavir]: the “effect of EGCG on the proteasome inhibitor” value in series [9] was “has no effect”.
